Reference: ChEMBL document CHEMBL3351414, “Novel 9'-substituted-noscapines: synthesis with Suzuki cross-coupling, structure elucidation and biological evaluation” (Eur J Med Chem, 2014)
Calls of active or inactive are those of the source. No cut-off for these calls is given here.

Legend:
[1] = system: PBL; assay: Cytotoxicity against PHA-stimulated human PBLs assessed as reduction in cell growth; format: cell-based
Summary of the method: (§1)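 Peripheral blood lymphocytes from healthy donors, tested either resting (no PHA) or PHA-stimulated. Value is the concentration reducing cell growth by 50%, mean ± SEM of three separate experiments.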

[2] = system: HeLa; assay: Antiproliferative activity against human HeLa cells assessed as reduction in cell viability after 72 hrs by MTT assay; format: functional, cell-based
Summary of the method: (§2)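 Cells kept in RPMI-1640 (Jurkat, SEM, RS4;11) or DMEM (A549, HeLa, IGROV-1, HT-29) with 10% FBS plus penicillin/streptomycin. 8×10^3 cells per well were left 18 h at 37 °C in 5% CO2. Medium was then replaced with fresh medium holding graded compound concentrations from 10 mM DMSO stocks. Cells were incubated 72 h and viability read by MTT. IC50 is the mean ± SEM from dose–response curves of at least three independent experiments.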

[3] = system: Jurkat; assay: Antiproliferative activity against human Jurkat cells assessed as reduction in cell viability after 72 hrs by MTT assay; format: functional, cell-based; summary of the method: as §2
[4] = Antiproliferative activity against human SEM cells assessed as reduction in cell viability after 72 hrs by MTT assay; format: functional, cell-based; summary of the method: as §2
[5] = Antiproliferative activity against human RS4:11 cells assessed as reduction in cell viability after 72 hrs by MTT assay; format: functional, cell-based; details: RS4-11, 72 h; summary of the method: as §2
[6] = system: CCRF-CEM; assay: Antiproliferative activity against human CEM cells assessed as reduction in cell viability after 72 hrs by MTT assay; format: functional, cell-based
[7] = system: LoVo; assay: Antiproliferative activity against human LoVo cells assessed as reduction in cell viability after 72 hrs by MTT assay; format: functional, cell-based
[8] = system: HT-29; assay: Antiproliferative activity against human HT-29 cells assessed as reduction in cell viability after 72 hrs by MTT assay; format: functional, cell-based; details: HT-29, 72 h; summary of the method: as §2
[9] = system: A549; assay: Antiproliferative activity against human A549 cells assessed as reduction in cell viability after 72 hrs by MTT assay; format: functional, cell-based; details: A549, 72 h; summary of the method: as §2
[10] = system: IGROV-1; assay: Antiproliferative activity against human IGROV1 cells assessed as reduction in cell viability after 72 hrs by MTT assay; format: functional, cell-based; details: IGROV-1, 72 h; summary of the method: as §2
[11] = system: PBL; assay: Cytotoxicity against resting human PBLs assessed as reduction in cell growth; format: cell-based; summary of the method: as §1
[12] = target: T1, Tubulin (Bos taurus, UniProt Q6B856+Q862L2+Q862F3); assay: Inhibition of bovine brain tubulin assessed as extent of assembly preincubated for 15 mins by turbidimetry
Summary of the method: (§3)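 Bovine brain tubulin at 10 µM (1.0 mg/mL) in 0.8 M monosodium glutamate pH 6.6 with 4% DMSO and varying compound was preincubated 15 min at 30 °C, then chilled. GTP was added to 0.4 mM final and the temperature jumped from 0 to 30 °C. Turbidity was followed at 350 nm, scoring either maximum rate or extent of assembly at 20 min.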

[13] = target: T1, Tubulin; assay: Inhibition of bovine brain tubulin assessed as rate of assembly preincubated for 15 mins by turbidimetry; summary of the method: as §3
[14] = system: HeLa; assay: Cell cycle arrest in human HeLa cells assessed as accumulation at G2/M phase after 24 hrs by flow cytometry; format: functional, cell-based
Summary of the method: (§4)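 5×10^5 HeLa or Jurkat cells exposed to graded compound concentrations for 24 h. Cells were fixed in ice-cold 70% ethanol, lysed with RNase A/0.1% Triton X-100 buffer and stained with propidium iodide. DNA content was read by flow cytometry. Phase percentages are mean ± SEM of three independent experiments.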

[15] = system: Jurkat; assay: Cell cycle arrest in human Jurkat cells assessed as accumulation at G2/M phase after 24 hrs by flow cytometry; format: functional, cell-based; summary of the method: as §4
[16] = system: HeLa; assay: Cell cycle arrest in human HeLa cells assessed as accumulation at G2/M phase at 10 to 25 uM after 24 hrs by flow cytometry; format: functional, cell-based; summary of the method: as §4
[17] = system: HeLa; assay: Cell cycle arrest in human HeLa cells assessed as accumulation at G2/M phase at 25 uM after 24 hrs by flow cytometry; format: functional; summary of the method: as §4
[18] = system: Jurkat; assay: Cell cycle arrest in human Jurkat cells assessed as accumulation at G2/M phase at 10 to 25 uM after 24 hrs by flow cytometry; format: functional, cell-based; summary of the method: as §4
[19] = system: HeLa; assay: Upregulation of cyclin B protein level in human HeLa cells at 25 uM after 24 hrs by Western blot analysis; format: functional, cell-based
[20] = system: HeLa; assay: Upregulation of cdc25c protein level in human HeLa cells at 25 uM after 24 hrs by Western blot analysis; format: functional, cell-based
[21] = system: HeLa; assay: Downregulation of cdc25c protein level in human HeLa cells at 25 uM after 24 hrs by Western blot analysis; format: functional, cell-based; details: in the assay text read “after 48 hrs” for “after 24 hrs”
Summary of the method: (§5)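 HeLa cells treated 24 or 48 h at 25 µM, then washed in PBS and lysed 30 min on ice. 20 µg protein per lane was resolved on 7.5–15% SDS-PAGE and blotted to PVDF. Blots were probed for cyclin B, p-cdc2 Tyr15, cdc25C and γH2A.X, with β-actin reprobe as loading control and ECL detection.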

[22] = system: HeLa; assay: Upregulation of aurora kinase A protein level in human HeLa cells at 25 uM after 24 hrs by Western blot analysis; format: functional, cell-based
[23] = system: HeLa; assay: Induction of DNA damage in human HeLa cells assessed as increase in phosphorylated form of histone gamma-H2A.X level at 25 uM after 24 hrs by Western blot analysis; format: functional, cell-based; summary of the method: as §5
[24] = system: HeLa; assay: Induction of apoptosis in human HeLa cells assessed as viable cells at 25 uM after 24 hrs using Annexin-V/PI staining by flow cytometry (reference value: 86.7 %); format: functional; details: read-out: Activity
[25] = system: HeLa; assay: Induction of apoptosis in human HeLa cells assessed as early apoptotic cells at 25 uM after 24 hrs using Annexin-V/PI staining by flow cytometry (reference value: 5.26 %); format: functional
[26] = system: HeLa; assay: Induction of apoptosis in human HeLa cells assessed as late apoptotic cells at 25 uM after 24 hrs using Annexin-V/PI staining by flow cytometry (reference value: 4.31 %); format: functional
[27] = system: HeLa; assay: Induction of apoptosis in human HeLa cells assessed as late necrotic cells at 25 uM after 24 hrs using Annexin-V/PI staining by flow cytometry (reference value: 3.70 %); format: functional
[28] = system: HeLa; assay: Induction of apoptosis in human HeLa cells after 24 to 48 hrs using Annexin-V/PI staining by flow cytometry; format: functional, cell-based
[29] = system: HeLa; assay: Induction of apoptosis in human HeLa cells at 6.2 to 50 uM using Annexin-V/PI staining by flow cytometry; format: functional, cell-based; details: TDE = time-dependent effect
[30] = system: HeLa; assay: Induction of apoptosis in human HeLa cells assessed as mitochondrial membrane depolarization after 24 to 48 hrs using JC-1 staining-based fluorescence assay; format: functional, cell-based
Summary of the method: (§6)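 Mitochondrial membrane potential was read with the JC-1 dye in HeLa cells after 24 or 48 h at graded concentrations. Data are mean ± SEM of three independent experiments.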

[31] = system: HeLa; assay: Induction of apoptosis in human HeLa cells assessed as mitochondrial membrane depolarization at 6.2 to 50 uM using JC-1 staining-based fluorescence assay; format: functional, cell-based; details: TDE = time-dependent effect; summary of the method: as §6
[32] = system: HeLa; assay: Induction of apoptosis in human HeLa cells assessed as ROS production at 6.2 to 50 uM after 24 to 48 hrs using H2-DCFDA -based flow cytometry relative to control; format: functional, cell-based
Summary of the method: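 HeLa cells incubated 24 or 48 h at the indicated concentrations, stained with H2-DCFDA and analysed by flow cytometry. Data are mean ± SEM of three independent experiments.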

[33] = system: HeLa; assay: Induction of apoptosis in human HeLa cells assessed as caspase 3 cleavage at 25 uM after 24 to 48 hrs by Western blot analysis; format: functional, cell-based
Summary of the method: (§7)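 HeLa cells treated 24 or 48 h at 25 µM, then lysed. 20 µg protein per lane was run on SDS-PAGE and transferred to PVDF. Membranes were probed 2 h at room temperature for cleaved caspase-9, caspase-3, cleaved PARP, Bcl-2, Mcl-1 or Bax, with peroxidase secondary antibody and ECL. β-Actin reprobe served as loading control.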

[34] = system: HeLa; assay: Induction of apoptosis in human HeLa cells assessed as caspase 9 cleavage at 25 uM after 24 to 48 hrs by Western blot analysis; format: functional, cell-based; summary of the method: as §7
[35] = system: HeLa; assay: Induction of apoptosis in human HeLa cells assessed as PARP cleavage at 25 uM after 24 to 48 hrs by Western blot analysis; format: functional, cell-based; summary of the method: as §7
[36] = system: HeLa; assay: Induction of apoptosis in human HeLa cells assessed as reduction in Bcl-2 expression at 25 uM after 24 hrs by Western blot analysis; format: functional, cell-based; summary of the method: as §7
[37] = system: HeLa; assay: Induction of apoptosis in human HeLa cells assessed as reduction in Bcl-2 expression at 25 uM after 48 hrs by Western blot analysis; format: functional, cell-based; summary of the method: as §7
[38] = system: HeLa; assay: Induction of apoptosis in human HeLa cells assessed as reduction in Mcl-1 expression at 25 uM after 24 hrs by Western blot analysis; format: functional, cell-based; summary of the method: as §7
[39] = system: HeLa; assay: Induction of apoptosis in human HeLa cells assessed as reduction in Mcl-1 expression at 25 uM after 48 hrs by Western blot analysis; format: functional, cell-based; summary of the method: as §7
[40] = target: T1, Tubulin; assay: Displacement of [3H]colchicine from bovine brain tubulin assessed as rate of assembly after 10 mins by liquid scintillation counting
[41] = system: HeLa; assay: Downregulation of phosphorylated form of cdc25c protein level in human HeLa cells at 25 uM after 24 hrs by Western blot analysis; format: functional, cell-based; summary of the method: as §5
[42] = target: Tubulin (Bos taurus) (UniProt Q6B856+Q862L2+Q862F3); assay: Displacement of [3H]colchicine from bovine brain tubulin at 500 uM after 10 mins by liquid scintillation counting
[43] = system: CA46; assay: Cell cycle arrest in human CA46 cells assessed as accumulation at G2/M phase at 5 times IC50 by flow cytometry; format: functional
[44] = system: CA46; assay: Cell cycle arrest in human CA46 cells assessed as reduction in mitotic index by Giemsa staining method relative to control; format: functional; set-up: scale not given: the % may be the effect or the level left
Summary of the method: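 CA46 Burkitt lymphoma cells grown in RPMI 1640 with 17% FBS and 2 mM L-glutamine at 37 °C, 5% CO2, treated 16 h. Cells were swollen 10 min in half-strength PBS, fixed in 0.5% acetic acid–1.5% ethanol, then spread from 25% acetic acid/75% ethanol. Slides were Giemsa-stained. Mitotic cells were those with condensed chromosomes and no nuclear membrane, with ≥200 cells counted per condition.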

COc1ccc2c(c1OC)C(=O)O[C@@H]2[C@H]1c2c(c(-c3ccc4ccccc4c3)c3c(c2OC)OCO3)CCN1C
IC50 [1]: > 200 µM | IC50 [2]: 27.4 µM | IC50 [3]: 20 µM | IC50 [4]: 8.4 µM | IC50 [5]: 30.8 µM | IC50 [6]: 23.3 µM | IC50 [7]: 60.3 µM | IC50 [8]: 58.5 µM | IC50 [9]: 48.1 µM | IC50 [10]: 67 µM | IC50 [11]: > 200 µM

COc1ccc2c(c1OC)C(=O)O[C@@H]2[C@H]1c2c(c(-c3ccccc3)c3c(c2OC)OCO3)CCN1C
IC50 [1]: 54.9 µM | IC50 [12]: > 400 µM | IC50 [13]: > 400 µM | Activity [14]: Dose-dependent effect | Activity [15]: Dose-dependent effect | Activity [16]: Active | Activity [17]: >80% | Activity [18]: Active | Activity [19]: Active | Activity [20]: Active | Activity [21]: Active | Activity [22]: Active | Activity [23]: Active | viability at 25 µM [24]: 7.53% | Activity [25]: 15.9% | Activity [26]: 18.4% | Activity [27]: 18.1% | Activity [28]: Dose-dependent effect | Activity [29]: tde | Activity [30]: Dose-dependent effect | Activity [31]: tde | Activity [32]: Active | Activity [33]: Active | Activity [34]: Active | Activity [35]: Active | Activity [36]: inactive | Activity [37]: Active | Activity [38]: Active | Activity [39]: Active | IC50 [40]: > 400 µM | Activity [41]: Active | IC50 [2]: 7.4 µM | IC50 [3]: 5.4 µM | IC50 [4]: 3.2 µM | IC50 [5]: 2.4 µM | IC50 [6]: 5.2 µM | IC50 [7]: 42.8 µM | IC50 [8]: 36.5 µM | IC50 [10]: 68.1 µM | IC50 [11]: > 200 µM | inhibition [42]: 14%

COc1ccccc1-c1c2c(c(OC)c3c1OCO3)[C@H]([C@H]1OC(=O)c3c1ccc(OC)c3OC)N(C)CC2
IC50 [1]: 42.4 µM | IC50 [12]: > 400 µM | IC50 [13]: > 400 µM | IC50 [40]: > 400 µM | IC50 [2]: 30.8 µM | IC50 [3]: 33.6 µM | IC50 [4]: 22.2 µM | IC50 [5]: 13.8 µM | IC50 [6]: 6.9 µM | IC50 [7]: 57.1 µM | IC50 [8]: 72.7 µM | IC50 [9]: 59.7 µM | IC50 [10]: 90.9 µM | IC50 [11]: > 200 µM | inhibition [42]: 13%

COc1ccc(/C=C\c2cc(OC)c(OC)c(OC)c2)cc1O [COMBRETASTATIN A4]
Activity [43]: >80% | Activity [44]: 46%
